Data taken from ChEMBL document CHEMBL3352507, “Preparation and antimalarial activity of a novel class of carbohydrate-derived, fused thiochromans” (Eur J Med Chem, 2014).

tested on: Plasmodium falciparum; experiment: Antimalarial activity against Plasmodium falciparum 3D7 after 48 hrs by parasite lactate dehydrogenase assay; type: functional, organism-based; settings: 3D7, 48 h
How it was run: (§1)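 Parasite survival read by parasite lactate dehydrogenase (pLDH) assay. Single-concentration prescreen at […]; compounds with 0–15% survival were taken to dose–response. Ten three-fold serial dilutions in triplicate, incubated 48 h in a gassed airtight box, developed with NBT/PES. IC50 from sigmoidal curve of % survival relative to control against log concentration.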

SMILES	IC50 [nM]
[O-][S@@+]1C[C@@H]2[C@@H](OCc3ccccc3)[C@H](OCc3ccccc3)[C@@H](COCc3ccccc3)O[C@@H]2c2c1ccc1ccccc21	3550
[O-][S@+]1C[C@@H]2[C@@H](OCc3ccccc3)[C@H](OCc3ccccc3)[C@@H](COCc3ccccc3)O[C@@H]2c2ccccc21	> 100000
Cc1ccc2c(c1)[C@H]1O[C@H](COCc3ccccc3)[C@@H](OCc3ccccc3)[C@H](OCc3ccccc3)[C@H]1C[S@@+]2[O-]	2570
COc1ccc2c(c1)[C@H]1O[C@H](COCc3ccccc3)[C@@H](OCc3ccccc3)[C@H](OCc3ccccc3)[C@H]1C[S@@+]2[O-]	2210
CC(C)(C)c1ccc2c(c1)[C@H]1O[C@H](COCc3ccccc3)[C@@H](OCc3ccccc3)[C@H](OCc3ccccc3)[C@H]1C[S@@+]2[O-]	1330
Cc1cccc2c1[S@+]([O-])C[C@@H]1[C@@H](OCc3ccccc3)[C@H](OCc3ccccc3)[C@@H](COCc3ccccc3)O[C@H]21	6290
[O-][S@+]1C[C@@H]2[C@@H](OCc3ccccc3)[C@H](OCc3ccccc3)[C@@H](COCc3ccccc3)O[C@@H]2c2c1ccc1ccccc21	2550

tested on: not listed separately; experiment: Cytotoxicity against human WI38 cells assessed as cell viability at 10 uM after 48 hrs by SRB assay; type: cell-based, WI-38; settings: read-out: Activity
How it was run: (§2)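 WI-38 fibroblasts (passages 21–50) were seeded at 10 000 cells/well for 24 h, then exposed for 48 h to compound dissolved in DMSO and diluted in medium. Viable cells were fixed with cold 50% trichloroacetic acid and stained with sulforhodamine B. Bound dye was extracted with 10 mM Tris base and read at 540 nm. Viability relative to drug-free cells.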

SMILES	viability at 48 h, 10 µM [%]
[O-][S@@+]1C[C@@H]2[C@@H](OCc3ccccc3)[C@H](OCc3ccccc3)[C@@H](COCc3ccccc3)O[C@@H]2c2c1ccc1ccccc21	93.7
Cc1ccc2c(c1)[C@H]1O[C@H](COCc3ccccc3)[C@@H](OCc3ccccc3)[C@H](OCc3ccccc3)[C@H]1C[S@@+]2[O-]	92.6
COc1ccc2c(c1)[C@H]1O[C@H](COCc3ccccc3)[C@@H](OCc3ccccc3)[C@H](OCc3ccccc3)[C@H]1C[S@@+]2[O-]	55.4
CC(C)(C)c1ccc2c(c1)[C@H]1O[C@H](COCc3ccccc3)[C@@H](OCc3ccccc3)[C@H](OCc3ccccc3)[C@H]1C[S@@+]2[O-]	86.9
Cc1cccc2c1[S@+]([O-])C[C@@H]1[C@@H](OCc3ccccc3)[C@H](OCc3ccccc3)[C@@H](COCc3ccccc3)O[C@H]21	88.2
[O-][S@+]1C[C@@H]2[C@@H](OCc3ccccc3)[C@H](OCc3ccccc3)[C@@H](COCc3ccccc3)O[C@@H]2c2c1ccc1ccccc21	94.5

tested on: not listed separately; experiment: Cytotoxicity against human WI38 cells assessed as cell viability at 100 uM after 48 hrs by SRB assay; type: cell-based, WI-38; settings: read-out: Activity; how it was run: as §2

SMILES	viability at 48 h, 100 µM [%]
[O-][S@@+]1C[C@@H]2[C@@H](OCc3ccccc3)[C@H](OCc3ccccc3)[C@@H](COCc3ccccc3)O[C@@H]2c2c1ccc1ccccc21	89
Cc1ccc2c(c1)[C@H]1O[C@H](COCc3ccccc3)[C@@H](OCc3ccccc3)[C@H](OCc3ccccc3)[C@H]1C[S@@+]2[O-]	70.3
COc1ccc2c(c1)[C@H]1O[C@H](COCc3ccccc3)[C@@H](OCc3ccccc3)[C@H](OCc3ccccc3)[C@H]1C[S@@+]2[O-]	27.2
CC(C)(C)c1ccc2c(c1)[C@H]1O[C@H](COCc3ccccc3)[C@@H](OCc3ccccc3)[C@H](OCc3ccccc3)[C@H]1C[S@@+]2[O-]	60.2
Cc1cccc2c1[S@+]([O-])C[C@@H]1[C@@H](OCc3ccccc3)[C@H](OCc3ccccc3)[C@@H](COCc3ccccc3)O[C@H]21	52.5
[O-][S@+]1C[C@@H]2[C@@H](OCc3ccccc3)[C@H](OCc3ccccc3)[C@@H](COCc3ccccc3)O[C@@H]2c2c1ccc1ccccc21	79.4

tested on: not listed separately; experiment: Cytotoxicity against human WI38 cells after 48 hrs by SRB assay; type: cell-based; settings: WI-38, 48 h
How it was run: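 WI-38 human fetal lung fibroblasts (passages 21–50) in EMEM with 10% FBS, 2 mM L-glutamine and gentamicin, at 37 °C and 5% CO2. Seeded at 10 000 cells/well, grown 24 h, then given compound in DMSO diluted in medium to 5 concentrations for 48 h. Cells were fixed with cold 50% TCA and stained with SRB, and dye was read at 540 nm. IC50 by non-linear regression against untreated controls.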

SMILES	IC50 [nM]
[O-][S@@+]1C[C@@H]2[C@@H](OCc3ccccc3)[C@H](OCc3ccccc3)[C@@H](COCc3ccccc3)O[C@@H]2c2c1ccc1ccccc21	> 100000
Cc1ccc2c(c1)[C@H]1O[C@H](COCc3ccccc3)[C@@H](OCc3ccccc3)[C@H](OCc3ccccc3)[C@H]1C[S@@+]2[O-]	> 100000
COc1ccc2c(c1)[C@H]1O[C@H](COCc3ccccc3)[C@@H](OCc3ccccc3)[C@H](OCc3ccccc3)[C@H]1C[S@@+]2[O-]	8760
CC(C)(C)c1ccc2c(c1)[C@H]1O[C@H](COCc3ccccc3)[C@@H](OCc3ccccc3)[C@H](OCc3ccccc3)[C@H]1C[S@@+]2[O-]	> 100000
Cc1cccc2c1[S@+]([O-])C[C@@H]1[C@@H](OCc3ccccc3)[C@H](OCc3ccccc3)[C@@H](COCc3ccccc3)O[C@H]21	> 100000
[O-][S@+]1C[C@@H]2[C@@H](OCc3ccccc3)[C@H](OCc3ccccc3)[C@@H](COCc3ccccc3)O[C@@H]2c2c1ccc1ccccc21	> 100000

tested on: not listed separately; experiment: Cytotoxicity against human WI38 cells assessed as cell viability at 0.01 uM after 48 hrs by SRB assay; type: cell-based, WI-38; settings: read-out: Activity; how it was run: as §2

SMILES	viability at 48 h, 0.01 µM [%]
[O-][S@@+]1C[C@@H]2[C@@H](OCc3ccccc3)[C@H](OCc3ccccc3)[C@@H](COCc3ccccc3)O[C@@H]2c2c1ccc1ccccc21	96
Cc1ccc2c(c1)[C@H]1O[C@H](COCc3ccccc3)[C@@H](OCc3ccccc3)[C@H](OCc3ccccc3)[C@H]1C[S@@+]2[O-]	101
COc1ccc2c(c1)[C@H]1O[C@H](COCc3ccccc3)[C@@H](OCc3ccccc3)[C@H](OCc3ccccc3)[C@H]1C[S@@+]2[O-]	97.4
CC(C)(C)c1ccc2c(c1)[C@H]1O[C@H](COCc3ccccc3)[C@@H](OCc3ccccc3)[C@H](OCc3ccccc3)[C@H]1C[S@@+]2[O-]	100
Cc1cccc2c1[S@+]([O-])C[C@@H]1[C@@H](OCc3ccccc3)[C@H](OCc3ccccc3)[C@@H](COCc3ccccc3)O[C@H]21	101
[O-][S@+]1C[C@@H]2[C@@H](OCc3ccccc3)[C@H](OCc3ccccc3)[C@@H](COCc3ccccc3)O[C@@H]2c2c1ccc1ccccc21	101

tested on: Plasmodium falciparum; experiment: Antimalarial activity against Plasmodium falciparum FCR3 after 48 hrs by parasite lactate dehydrogenase assay; type: functional, organism-based; settings: FCR3, 48 h; how it was run: as §1

SMILES	IC50 [nM]
[O-][S@@+]1C[C@@H]2[C@@H](OCc3ccccc3)[C@H](OCc3ccccc3)[C@@H](COCc3ccccc3)O[C@@H]2c2c1ccc1ccccc21	520
[O-][S@+]1C[C@@H]2[C@@H](OCc3ccccc3)[C@H](OCc3ccccc3)[C@@H](COCc3ccccc3)O[C@@H]2c2ccccc21	> 100000
Cc1ccc2c(c1)[C@H]1O[C@H](COCc3ccccc3)[C@@H](OCc3ccccc3)[C@H](OCc3ccccc3)[C@H]1C[S@@+]2[O-]	2910
COc1ccc2c(c1)[C@H]1O[C@H](COCc3ccccc3)[C@@H](OCc3ccccc3)[C@H](OCc3ccccc3)[C@H]1C[S@@+]2[O-]	2070
CC(C)(C)c1ccc2c(c1)[C@H]1O[C@H](COCc3ccccc3)[C@@H](OCc3ccccc3)[C@H](OCc3ccccc3)[C@H]1C[S@@+]2[O-]	330
Cc1cccc2c1[S@+]([O-])C[C@@H]1[C@@H](OCc3ccccc3)[C@H](OCc3ccccc3)[C@@H](COCc3ccccc3)O[C@H]21	4340
[O-][S@+]1C[C@@H]2[C@@H](OCc3ccccc3)[C@H](OCc3ccccc3)[C@@H](COCc3ccccc3)O[C@@H]2c2c1ccc1ccccc21	2170

tested on: not listed separately; experiment: Cytotoxicity against human WI38 cells assessed as cell viability at 0.1 uM after 48 hrs by SRB assay; type: cell-based, WI-38; settings: read-out: Activity; how it was run: as §2

SMILES	viability at 48 h, 0.1 µM [%]
[O-][S@@+]1C[C@@H]2[C@@H](OCc3ccccc3)[C@H](OCc3ccccc3)[C@@H](COCc3ccccc3)O[C@@H]2c2c1ccc1ccccc21	92.5
Cc1ccc2c(c1)[C@H]1O[C@H](COCc3ccccc3)[C@@H](OCc3ccccc3)[C@H](OCc3ccccc3)[C@H]1C[S@@+]2[O-]	101
COc1ccc2c(c1)[C@H]1O[C@H](COCc3ccccc3)[C@@H](OCc3ccccc3)[C@H](OCc3ccccc3)[C@H]1C[S@@+]2[O-]	98
CC(C)(C)c1ccc2c(c1)[C@H]1O[C@H](COCc3ccccc3)[C@@H](OCc3ccccc3)[C@H](OCc3ccccc3)[C@H]1C[S@@+]2[O-]	98.8
Cc1cccc2c1[S@+]([O-])C[C@@H]1[C@@H](OCc3ccccc3)[C@H](OCc3ccccc3)[C@@H](COCc3ccccc3)O[C@H]21	99.3
[O-][S@+]1C[C@@H]2[C@@H](OCc3ccccc3)[C@H](OCc3ccccc3)[C@@H](COCc3ccccc3)O[C@@H]2c2c1ccc1ccccc21	98.5

tested on: not listed separately; experiment: Cytotoxicity against human WI38 cells assessed as cell viability at 1 uM after 48 hrs by SRB assay; type: cell-based, WI-38; settings: read-out: Activity; how it was run: as §2

SMILES	viability at 48 h, 1 µM [%]
[O-][S@@+]1C[C@@H]2[C@@H](OCc3ccccc3)[C@H](OCc3ccccc3)[C@@H](COCc3ccccc3)O[C@@H]2c2c1ccc1ccccc21	96
Cc1ccc2c(c1)[C@H]1O[C@H](COCc3ccccc3)[C@@H](OCc3ccccc3)[C@H](OCc3ccccc3)[C@H]1C[S@@+]2[O-]	100
COc1ccc2c(c1)[C@H]1O[C@H](COCc3ccccc3)[C@@H](OCc3ccccc3)[C@H](OCc3ccccc3)[C@H]1C[S@@+]2[O-]	97.2
CC(C)(C)c1ccc2c(c1)[C@H]1O[C@H](COCc3ccccc3)[C@@H](OCc3ccccc3)[C@H](OCc3ccccc3)[C@H]1C[S@@+]2[O-]	97.1
Cc1cccc2c1[S@+]([O-])C[C@@H]1[C@@H](OCc3ccccc3)[C@H](OCc3ccccc3)[C@@H](COCc3ccccc3)O[C@H]21	95.5
[O-][S@+]1C[C@@H]2[C@@H](OCc3ccccc3)[C@H](OCc3ccccc3)[C@@H](COCc3ccccc3)O[C@@H]2c2c1ccc1ccccc21	96.7
